In ChEMBL document CHEMBL3297663, “Synthesis and evaluation of (E)-2-(acrylamido)cyclohex-1-enecarboxylic acid derivatives as HCA1, HCA2, and HCA3 receptor agonists” (Bioorg Med Chem, 2014):
Activity calls are given as the source filed them. The calls are words filed in the database; no cut-off is given here.

Key:
Assay type in all cases: functional, cell-based
[1] = target: T1, Hydroxycarboxylic acid receptor 2 (Homo sapiens, UniProt Q8TDS4); experiment: Agonist activity at human HCA2 receptor expressed in Flp-In-293 cells assessed as inhibition of forskolin-induced cAMP accumulation at 50 uM after 30 mins
In short: (§1)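 Flp-In-293 cells stably transfected with HCA receptor plasmids were plated at 10,000 cells/well. They were stimulated with forskolin plus compound for 30 min in PBS with 2% BSA and 0.5 mM IBMX. Inhibition of cAMP accumulation at a single compound concentration is expressed as % of the forskolin-stimulated level (set to 100%). Values are mean ± SD of at least three experiments, each in duplicate.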

[2] = target: Hydroxycarboxylic acid receptor 3 (Homo sapiens) (UniProt P49019); experiment: Agonist activity at human HCA3 receptor expressed in Flp-In-293 cells assessed as inhibition of forskolin-induced cAMP accumulation up to 50 uM after 30 mins
In short: (§2)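 Stable HCA-expressing Flp-In-293 cells (10,000/well) were treated with compound plus forskolin for 30 min in PBS containing 2% BSA and 0.5 mM IBMX. The value is the maximal % inhibition of forskolin-stimulated cAMP, with the forskolin-only level taken as 100%. Data are mean ± SD from at least three experiments, each in duplicate.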

[3] = target: Hydroxycarboxylic acid receptor 1 (Homo sapiens) (UniProt Q9BXC0); experiment: Agonist activity at human HCA1 receptor expressed in Flp-In-293 cells assessed as inhibition of forskolin-induced cAMP accumulation up to 50 uM after 30 mins; in short: as §2
[4] = target: T1, Hydroxycarboxylic acid receptor 2; experiment: Agonist activity at human HCA2 receptor expressed in Flp-In-293 cells assessed as inhibition of forskolin-induced cAMP accumulation after 30 mins
In short: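 EC50 values come from an intracellular cAMP assay in Flp-In-293 cells stably expressing the receptor (10,000 cells/well). Cells were co-incubated 30 min with forskolin and compound in PBS, 2% BSA and 0.5 mM IBMX. Values are mean ± SD of at least three experiments, each in duplicate.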

[5] = target: Hydroxycarboxylic acid receptor 3 (Homo sapiens) (UniProt P49019); experiment: Agonist activity at human HCA3 receptor expressed in Flp-In-293 cells assessed as inhibition of forskolin-induced cAMP accumulation at 50 uM after 30 mins; in short: as §1
[6] = target: Hydroxycarboxylic acid receptor 1 (Homo sapiens) (UniProt Q9BXC0); experiment: Agonist activity at human HCA1 receptor expressed in Flp-In-293 cells assessed as inhibition of forskolin-induced cAMP accumulation at 50 uM after 30 mins; in short: as §1
[7] = target: T1, Hydroxycarboxylic acid receptor 2; experiment: Agonist activity at human HCA2 receptor expressed in Flp-In-293 cells assessed as inhibition of forskolin-induced cAMP accumulation up to 50 uM after 30 mins; in short: as §2

T1 sequence (Q8TDS4 whole entry): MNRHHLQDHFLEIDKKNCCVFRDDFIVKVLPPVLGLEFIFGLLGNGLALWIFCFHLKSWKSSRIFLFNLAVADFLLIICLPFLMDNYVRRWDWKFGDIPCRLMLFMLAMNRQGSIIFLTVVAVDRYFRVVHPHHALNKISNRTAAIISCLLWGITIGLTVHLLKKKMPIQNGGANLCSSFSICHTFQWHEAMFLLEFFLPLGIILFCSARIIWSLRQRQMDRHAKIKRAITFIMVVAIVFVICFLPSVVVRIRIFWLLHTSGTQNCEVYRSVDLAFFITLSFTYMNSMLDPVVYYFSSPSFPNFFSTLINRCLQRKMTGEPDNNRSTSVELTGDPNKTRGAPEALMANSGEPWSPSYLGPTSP
Sequence of Hydroxycarboxylic acid receptor 3 (Homo sapiens) (P49019 whole entry): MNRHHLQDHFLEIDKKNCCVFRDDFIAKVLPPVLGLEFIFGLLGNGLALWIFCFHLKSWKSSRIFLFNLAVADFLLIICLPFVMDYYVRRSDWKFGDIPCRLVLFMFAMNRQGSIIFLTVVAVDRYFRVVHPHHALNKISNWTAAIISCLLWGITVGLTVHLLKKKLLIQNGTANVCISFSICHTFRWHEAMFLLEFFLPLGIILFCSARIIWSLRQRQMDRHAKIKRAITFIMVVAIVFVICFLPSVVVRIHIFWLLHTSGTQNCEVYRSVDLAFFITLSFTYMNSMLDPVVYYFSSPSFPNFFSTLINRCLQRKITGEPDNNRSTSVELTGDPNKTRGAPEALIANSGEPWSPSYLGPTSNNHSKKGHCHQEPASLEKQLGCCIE
Sequence of Hydroxycarboxylic acid receptor 1 (Homo sapiens) (Q9BXC0 whole entry): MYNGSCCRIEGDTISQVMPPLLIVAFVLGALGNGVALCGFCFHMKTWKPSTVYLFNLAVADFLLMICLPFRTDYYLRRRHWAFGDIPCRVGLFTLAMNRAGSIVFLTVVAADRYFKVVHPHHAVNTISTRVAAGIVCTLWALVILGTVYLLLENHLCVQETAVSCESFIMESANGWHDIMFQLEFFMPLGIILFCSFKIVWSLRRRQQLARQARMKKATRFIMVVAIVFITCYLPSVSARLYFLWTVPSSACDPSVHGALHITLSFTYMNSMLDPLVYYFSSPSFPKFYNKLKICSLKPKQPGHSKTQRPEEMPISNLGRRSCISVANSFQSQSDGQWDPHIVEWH

SMILES	inhibition [1]	inhibition [2]	inhibition [3]	EC50 [4]	Emax [4]	inhibition [5]	inhibition [6]	inhibition [7]
O=C(O)C1=C(NC(=O)[C@H]2C[C@H]2c2ccc3ccccc3c2)CCCC1 (racemic)	34%	inactive	inactive					
O=C(/C=C/c1ccc2cccc(O)c2n1)NC1=C(C(=O)O)CCCC1	27%	inactive	inactive					
O=C(/C=C/C#Cc1ccccc1)NC1=C(C(=O)O)CCCC1			inactive	3.6 µM	90%	56%		
O=C(CCc1ccc2c(c1)OCO2)NC1=C(C(=O)O)CCCC1				51.6 µM	85%	62%	28%	
O=C(/C=C/c1ccc2c(c1)OCCO2)NC1=C(C(=O)O)CCCC1			inactive	6.8 µM	93%	66%		
O=C(CCc1ccc2cc(O)ccc2c1)NC1=C(C(=O)O)CCCC1		inactive		1.9 µM	97%		26%	
COc1ccc2nc(Cl)c(CCC(=O)NC3=C(C(=O)O)CCCC3)cc2c1				4.1 µM	91%	53%	24%	
O=C(CCc1cccc2cccnc12)NC1=C(C(=O)O)CCCC1	60%		inactive			55%		
O=C(CCc1ccc2ncccc2c1)NC1=C(C(=O)O)CCCC1	70%					60%	26%	
O=C(/C=C/c1cc2c(cc1Cl)OCO2)NC1=C(C(=O)O)CCCC1	17%					59%	34%	
Cc1ccc2cc(CCC(=O)NC3=C(C(=O)O)CCCC3)ccc2n1				36.4 µM	82%	54%	23%	
O=C(/C=C/c1cc2c(cc1Br)OCO2)NC1=C(C(=O)O)CCCC1	24%		inactive			54%		
O=C(O)C1=C(NC(=O)[C@@H]2C[C@H]2c2ccc3ccccc3c2)CCCC1 (racemic)				12.5 µM	96%	55%	40%	
O=C(CCc1ccc2ccccc2c1)NC1=C(C(=O)O)CCCC1				8.3 µM	97%	66%	41%	
COc1ccc(/C=C/C(=O)NC2=C(C(=O)O)CCCC2)cc1OC	51%					58%	31%	
COc1cc2nc(/C=C/C(=O)NC3=C(C(=O)O)CCCC3)ccc2c(OC)c1OC	53%					61%	38%	
O=C(C#Cc1ccc2cc(O)ccc2c1)NC1=C(C(=O)O)CCCC1		inactive	inactive	0.9 µM	98%			
O=C(/C=C/c1ccc2cc(O)ccc2c1)NC1=C(C(=O)O)CCCC1		inactive	inactive	1.4 µM	96%			
COc1ccc(/C=C/C(=O)NC2=C(C(=O)O)CCCC2)c(Cl)c1OC				26.3 µM	95%	48%	36%	
COc1cc(/C=C/C(=O)NC2=C(C(=O)O)CCCC2)cc(Br)c1OC	23%		inactive			46%		
O=C(/C=C/c1ccc2c(c1)OCO2)NC1=C(C(=O)O)CCCC1			inactive	5.8 µM	83%	26%		

Other lines, results leading:

inhibition [1]	inhibition [2]	inhibition [3]	EC50 [4]	Emax [4]	inhibition [5]	inhibition [6]	inhibition [7]	SMILES
			27.4 µM	79%	52%	37%		O=C(/C=C/c1cc2ccccc2nc1Cl)NC1=C(C(=O)O)CCCC1
59%					58%	27%		COc1nc2ccccc2cc1/C=C/C(=O)NC1=C(C(=O)O)CCCC1
	inactive					26%	inactive	COc1ccc2cc(/C=C/C(=O)NC3=C(C(=O)O)CCCC3)ccc2c1
	inactive	inactive	4.1 µM	99%				O=C(/C=C/c1ccc2ccccc2n1)NC1=C(C(=O)O)CCCC1
	inactive		6.3 µM	86%		21%		COc1ccc2nc(Cl)c(/C=C/C(=O)NC3=C(C(=O)O)CCCC3)cc2c1
	inactive	inactive					inactive	Cc1ccc2cc(/C=C/C(=O)NC3=C(C(=O)O)CCCC3)ccc2n1
		inactive			54%		inactive	O=C(/C=C/c1cccc2cccnc12)NC1=C(C(=O)O)CCCC1
	inactive		4.5 µM	94%		14%		O=C(/C=C/c1ccc2ccccc2c1)NC1=C(C(=O)O)CCCC1
68%					39%	24%		O=C(/C=C/c1ccc2ncccc2c1)NC1=C(C(=O)O)CCCC1
	inactive	inactive					inactive	O=C(/C=C/c1ccnc2ccccc12)NC1=C(C(=O)O)CCCC1
